For test [1], the target named is T1, Heat shock protein HSP90 (Homo sapiens) (UniProt P07900+P08238). Put plainly: Inhibition of Hsp90 in human PC3MM2 cells assessed as suppression of firefly luciferase rematuration at 0.02 to 20 uM incubated for 1 hr by luciferase reporter gene assay. The format is cell-based. The procedure, abridged: (§1)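 Hsp90-dependent refolding of thermally denatured firefly luciferase in PC3-MM2 cells. Compounds tested from 0.02 to 20 μM.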
(Reporter assays use an easily measured gene product as a stand-in for the process of interest.)

The target of test [2] is T1, Heat shock protein HSP90 (Homo sapiens). As to the kind of experiment: Induction of HSP90-mediated HSF1 expression in human PC3MM2 cells at 10 uM after 24 hrs by Western blot analysis. It is filed as cell-based. The procedure, abridged: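 PC3-MM2 cells exposed to 10 μM of each compound for 24 h. HSF1 measured by Western blot relative to β-actin.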
A general note: In western blotting, separated proteins are transferred to a membrane and probed.

The species entered for test [3] is Homo sapiens. Put plainly: Inhibition of Hsp90alpha/Aha1 interaction in human PC3MM2 cells assessed as remaining Hsp90alpha/Aha complex levels at 100 uM after 24 hrs by Western blot analysis (reference value: 98 to 100 %). The format is cell-based.
For test [4], the target named is T1, Heat shock protein HSP90 (Homo sapiens). As to the kind of experiment: Inhibition of Hsp90 in human PC3MM2 cells assessed as downregulation of Raf1 at 100 uM after 24 hrs by Western blot analysis. The format is cell-based.
Test [5] has the same target. As to the kind of experiment: Effect on Hsp90 in human PC3MM2 cells assessed as stimulation of firefly luciferase rematuration at 0.02 to 20 uM incubated for 1 hr by luciferase reporter gene assay. The format is cell-based. The procedure, abridged: as §1
The nature of test [6]: Antiproliferative activity against human PC3MM2 cells. The format is functional, cell-based. Put shortly: (§2)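 Antiproliferative assay in SkBr3 (Her2-overexpressing breast) and PC3-MM2 (androgen-independent prostate) cancer cells. IC50 in μM given as mean ± standard deviation of at least two separate experiments, each run in triplicate.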
The species named for a further test is Rattus norvegicus. Put plainly: Neuroprotective activity in rat 50B11 cells assessed as maximal respiratory capacity at 5 uM after 24 hrs in presence of oligomycin/FCCP/rotenon/antimycin by extracellular flux analysis.
The target of test [7] is T1, Heat shock protein HSP90 (Homo sapiens). As to the kind of experiment: Inhibition of Hsp90 in human PC3MM2 cells assessed as downregulation of Her2 at 100 uM after 24 hrs by Western blot analysis. The format is cell-based.
Test [8] shares this target. As to the kind of experiment: Inhibition of Hsp90 in human PC3MM2 cells assessed as downregulation of Akt at 100 uM after 24 hrs by Western blot analysis. The format is cell-based.
Another test concerns SK-BR-3. Put plainly: Antiproliferative activity against human SK-BR-3 cells. The format is functional, cell-based. Put shortly: as §2
For test [9], the target named is T1, Heat shock protein HSP90 (Homo sapiens). Put plainly: Inhibition of Hsp90 in human PC3MM2 cells assessed as downregulation of Her2 at 0.5 to 3 times IC50 after 24 hrs by Western blot analysis. It is filed as cell-based. The procedure, abridged: (§3)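 PC3-MM2 cells treated 24 h at a high (3 × IC50) and a low (0.5 × IC50) concentration. Hsp90 client protein levels measured by Western blot with actin as loading control.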

Test [10] has the same target. As to the kind of experiment: Inhibition of Hsp90 in human PC3MM2 cells assessed as downregulation of Raf1 at 0.5 to 3 times IC50 after 24 hrs by Western blot analysis. It is filed as cell-based. The procedure, abridged: as §3
Test [11] shares this target. As to the kind of experiment: Induction of Hsp90 in human PC3MM2 cells at 0.5 to 3 times IC50 after 24 hrs by Western blot analysis. It is filed as cell-based. The procedure, abridged: as §3
The target is the same in test [12]. Put plainly: Inhibition of Hsp90 in human PC3MM2 cells assessed as downregulation of Akt at 0.5 to 3 times IC50 after 24 hrs by Western blot analysis. It is filed as cell-based. The procedure, abridged:
as §3

For test [13], the species on record is Homo sapiens. Put plainly: Inhibition of Hsp90alpha/Aha1 interaction in human PC3MM2 cells assessed as remaining Hsp90alpha/Aha complex levels at 35 uM after 24 hrs by Western blot analysis (reference value: 98 to 100 %). The format is cell-based.
Test [14] is filed under the species Homo sapiens. Put plainly: Inhibition of Hsp90alpha/Aha1 interaction in human PC3MM2 cells assessed as remaining Hsp90alpha/Aha complex levels at 50 uM after 24 hrs by Western blot analysis (reference value: 98 to 100 %). It is filed as cell-based.

The source of these data is ChEMBL document CHEMBL4431379, “Diverging Novobiocin Anti-Cancer Activity from Neuroprotective Activity through Modification of the Amide Tail” (ACS Med Chem Lett, 2016).

The source made the active and inactive calls. No cut-off for these calls is given here.

Take `CCCCC(=O)Nc1cc2ccc(O[C@@H]3OC(C)(C)[C@H](OC)[C@@H](O)[C@H]3O)c(C)c2oc1=O`: the inhibition result in [1], in test [4], in test [7] and in test [8] was “inactive” throughout. Besides, the fold change (FC) in test [2] was determined as 1.5. Moreover, the remaining Hsp90alpha/Aha1 complex level in the test filed under Homo sapiens [3] is 72%. The result (in test [5]; in the test listed under Rattus norvegicus) was Active. The IC50 – broadly, the midpoint of a concentration-inhibition curve – was found to be 317 µM in test [6] and 118 µM with SK-BR-3.

For `CO[C@@H]1[C@@H](O)[C@@H](O)[C@H](Oc2ccc3cc(NC(C)=O)c(=O)oc3c2C)OC1(C)C`, the inhibition entry in test [1] is “inactive”. Further, the fold change (FC) in [2] is 2 to 3.7. For the same compound, in the test listed under Homo sapiens [3], the remaining Hsp90alpha/Aha1 complex level lay in the range of 68 to 70%. Further, the result (in [5]; in the test listed under Rattus norvegicus) was Active. In addition, the figures for the concentration for half-maximal inhibition (IC50) (in test [6]; in the test with SK-BR-3) were > 500 µM and > 900 µM, respectively.

For `CO[C@@H]1[C@@H](O)[C@@H](O)[C@H](Oc2ccc3cc(NC(=O)C4CCCC4)c(=O)oc3c2C)OC1(C)C`, in test [9], the “Her2 downregulation (active/inactive call)” value was “Active”. Also, the inhibition entry in test [1] is “Active”. In test [2], the fold change (FC) turned out to be 2. Also, in the test filed under Homo sapiens [3], the remaining Hsp90alpha/Aha1 complex level amounted to 27%. In addition, in test [10], the “Raf1 downregulation (active/not active)” value was “Active”. For the same compound, the figures for the IC50 (in test [6]; in the test with SK-BR-3) were 144 µM and 67 µM, respectively. Also, in the test filed under Rattus norvegicus, the result was Active. The outcome in test [11] was inactive. Further, the “Akt downregulation (active/not active)” value in test [12] is “Active”.

Turning to `CCCC(=O)Nc1cc2ccc(O[C@@H]3OC(C)(C)[C@H](OC)[C@@H](O)[C@H]3O)c(C)c2oc1=O`, the inhibition result in test [1], in test [4], in test [7] and in test [8] was “inactive” each time. Moreover, in test [2], the fold change (FC) was 1.1. Also, the remaining Hsp90alpha/Aha1 complex level in the test listed under Homo sapiens [3] came out at 100%. The outcome (in test [5]; in the test listed under Rattus norvegicus) was Active. Moreover, the IC50 in test [6] was 466 µM; with SK-BR-3 it was 313 µM.

`CCCCCCC(=O)Nc1cc2ccc(O[C@@H]3OC(C)(C)[C@H](OC)[C@@H](O)[C@H]3O)c(C)c2oc1=O`: the “Her2 downregulation (active/inactive call)” value in test [9] is “Active”. Moreover, the inhibition result in test [1] was “Active”. For the same compound, the fold change (FC) in [2] amounted to 0.6. In addition, the “Raf1 downregulation (active/not active)” value in [10] was “Active”. The figures for the IC50 (in [6]; in the test on SK-BR-3) were 34.7 µM and 58.3 µM, respectively. Moreover, the outcome in the test filed under Rattus norvegicus was Active. In addition, the outcome in [11] was inactive. In the test listed under Homo sapiens [13], the Activity turned out to be 38%. The “Akt downregulation (active/not active)” value in test [12] is “Active”.

As to `CCC(=O)Nc1cc2ccc(O[C@@H]3OC(C)(C)[C@H](OC)[C@@H](O)[C@H]3O)c(C)c2oc1=O`, the inhibition entry in test [1], in [4], in test [7] and in test [8] was “inactive” throughout. For the same compound, the fold change (FC) in test [2] worked out at 1.2. Also, in the test filed under Homo sapiens [3], the remaining Hsp90alpha/Aha1 complex level is 86%. Further, the result (in test [5]; in the test filed under Rattus norvegicus) was Active. The IC50 was found to be 504 µM in test [6] and 643 µM in the test on SK-BR-3.

On to `CO[C@@H]1[C@@H](O)[C@@H](O)[C@H](Oc2ccc3cc(NC(=O)C4CCCCC4)c(=O)oc3c2C)OC1(C)C`, for which the “Her2 downregulation (active/inactive call)” value in test [9] was “Active”. Further, in test [1], the inhibition result was “Active”. Moreover, the Activity in the test listed under Homo sapiens [14] turned out to be 22%. For the same compound, the fold change (FC) in [2] was found to be 1. In addition, the “Raf1 downregulation (active/not active)” value in [10] was “Active”. The values for the IC50 (in test [6]; in the test with SK-BR-3) were 54.6 µM and 46.8 µM, respectively. In addition, the result in the test listed under Rattus norvegicus was Active. Moreover, the result in test [11] was inactive. Besides, the “Akt downregulation (active/not active)” value in test [12] is “Active”.

For `CO[C@@H]1[C@@H](O)[C@@H](O)[C@H](Oc2ccc3cc(NC(=O)C4CC4)c(=O)oc3c2C)OC1(C)C`, in test [2], the fold change (FC) stood at 3.7. The remaining Hsp90alpha/Aha1 complex level in the test filed under Homo sapiens [3] came to 68%. Also, the inhibition entry in [4], in test [7] and in [8] was “inactive” in each case. Further, the IC50 in test [6] was > 500 µM; in the test on SK-BR-3, 517 µM. For the same compound, the outcome in the test filed under Rattus norvegicus was Active.

Take `CO[C@@H]1[C@@H](O)[C@@H](O)[C@H](Oc2ccc3cc(NC(=O)C4CCC4)c(=O)oc3c2C)OC1(C)C`: the fold change (FC) in test [2] amounted to 4. Besides, the remaining Hsp90alpha/Aha1 complex level in the test listed under Homo sapiens [3] was 54%. The inhibition entry in test [4], in [7] and in [8] was “inactive” in each case. Besides, the IC50 in [6] stood at 284 µM; in the test on SK-BR-3, 220 µM. Moreover, the outcome in the test listed under Rattus norvegicus was Active.

`CCCCCC(=O)Nc1cc2ccc(O[C@@H]3OC(C)(C)[C@H](OC)[C@@H](O)[C@H]3O)c(C)c2oc1=O`: the “Her2 downregulation (active/inactive call)” value in test [9] was “Active”. In addition, the inhibition entry in test [1] was “Active”. Also, in the test filed under Homo sapiens [14], the Activity came to 46%. Moreover, the fold change (FC) in test [2] came out at 0.6. Moreover, in test [10], the “Raf1 downregulation (active/not active)” value was “Active”. Besides, the concentration for half-maximal inhibition (IC50) in test [6] is 53.7 µM; in the test on SK-BR-3 it was 84 µM. Besides, the result in the test listed under Rattus norvegicus was Active. The outcome in test [11] was inactive. In addition, the “Akt downregulation (active/not active)” value in test [12] is “Active”.
